Source: ChEMBL document CHEMBL2029310 (Bioorg Med Chem Lett, 2012)
Values belong to the compound of their own block, whether it stands above or below them. Active and inactive are the calls of the source. The rule behind the calls is not given here.

Tests used:
[1] = biological target: T1, Rap guanine nucleotide exchange factor 4 (Homo sapiens, UniProt Q8WZA2); test: Competitive inhibition of Epac2 using fluorescent nucleotide analog 8-NBD-cAMP by fluorescence analysis
Target sequence in this assay (Q8WZA2 whole entry): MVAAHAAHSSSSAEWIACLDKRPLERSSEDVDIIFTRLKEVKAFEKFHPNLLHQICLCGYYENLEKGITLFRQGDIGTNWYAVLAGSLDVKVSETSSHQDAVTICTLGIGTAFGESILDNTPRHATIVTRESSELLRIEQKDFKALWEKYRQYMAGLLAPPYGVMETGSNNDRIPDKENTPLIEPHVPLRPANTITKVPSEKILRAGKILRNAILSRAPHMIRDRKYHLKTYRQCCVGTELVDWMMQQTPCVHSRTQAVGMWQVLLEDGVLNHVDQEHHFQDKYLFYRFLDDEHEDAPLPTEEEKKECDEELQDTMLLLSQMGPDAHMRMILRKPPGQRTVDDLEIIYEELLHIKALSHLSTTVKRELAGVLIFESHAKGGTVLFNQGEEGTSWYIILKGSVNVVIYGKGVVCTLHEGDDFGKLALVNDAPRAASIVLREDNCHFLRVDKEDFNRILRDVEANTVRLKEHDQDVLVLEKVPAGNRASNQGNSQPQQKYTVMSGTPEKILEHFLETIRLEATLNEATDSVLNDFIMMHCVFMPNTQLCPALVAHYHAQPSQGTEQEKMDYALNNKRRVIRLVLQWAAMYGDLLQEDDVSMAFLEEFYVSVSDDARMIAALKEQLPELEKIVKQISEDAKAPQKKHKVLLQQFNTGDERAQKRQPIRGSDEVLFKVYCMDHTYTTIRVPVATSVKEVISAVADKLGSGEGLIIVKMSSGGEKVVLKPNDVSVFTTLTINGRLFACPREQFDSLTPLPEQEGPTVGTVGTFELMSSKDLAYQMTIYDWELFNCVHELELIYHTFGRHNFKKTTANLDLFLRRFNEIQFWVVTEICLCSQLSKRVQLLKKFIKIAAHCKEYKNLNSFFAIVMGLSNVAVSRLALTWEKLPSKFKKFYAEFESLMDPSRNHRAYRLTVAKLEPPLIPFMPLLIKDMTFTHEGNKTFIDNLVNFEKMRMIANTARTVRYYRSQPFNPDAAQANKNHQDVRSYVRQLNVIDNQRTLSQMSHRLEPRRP

[2] = Inhibition of PKA type1 activation at 25 uM
[3] = biological target: T2, Rap guanine nucleotide exchange factor 3 (Homo sapiens) (UniProt O95398); test: Inhibition of recombinant Epac1-mediated Akt phosphorylation at T308 expressed in 007-AM-stimulated HEK293 cells at 10 uM administered 5 mins prior to 007-AM by Western blot analysis; assay type: cell-based
T2 sequence (whole entry): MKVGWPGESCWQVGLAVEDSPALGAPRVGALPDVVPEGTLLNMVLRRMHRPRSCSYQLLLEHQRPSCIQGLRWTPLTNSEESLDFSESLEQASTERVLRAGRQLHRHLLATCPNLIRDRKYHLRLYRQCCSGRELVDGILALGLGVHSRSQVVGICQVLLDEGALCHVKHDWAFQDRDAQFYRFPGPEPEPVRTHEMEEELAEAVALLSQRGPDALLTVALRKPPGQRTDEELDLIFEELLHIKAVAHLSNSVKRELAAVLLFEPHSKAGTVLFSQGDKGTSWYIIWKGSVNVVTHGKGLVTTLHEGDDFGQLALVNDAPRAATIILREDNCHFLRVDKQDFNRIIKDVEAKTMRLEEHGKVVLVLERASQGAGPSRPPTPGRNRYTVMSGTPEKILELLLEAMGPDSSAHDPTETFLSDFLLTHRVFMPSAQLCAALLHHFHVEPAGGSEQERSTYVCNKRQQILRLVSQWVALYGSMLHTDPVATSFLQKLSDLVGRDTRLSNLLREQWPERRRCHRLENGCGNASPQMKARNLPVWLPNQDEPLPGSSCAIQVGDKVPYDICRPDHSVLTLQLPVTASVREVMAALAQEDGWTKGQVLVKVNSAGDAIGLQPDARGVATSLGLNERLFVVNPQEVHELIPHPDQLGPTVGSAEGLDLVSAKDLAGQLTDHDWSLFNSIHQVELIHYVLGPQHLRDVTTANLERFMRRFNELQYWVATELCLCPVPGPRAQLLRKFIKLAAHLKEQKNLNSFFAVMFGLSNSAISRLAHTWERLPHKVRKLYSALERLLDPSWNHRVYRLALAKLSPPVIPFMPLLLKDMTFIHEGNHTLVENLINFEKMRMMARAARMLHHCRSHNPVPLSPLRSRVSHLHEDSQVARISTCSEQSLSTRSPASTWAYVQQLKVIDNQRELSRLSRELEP
Summary of the method: (§1)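 HEK293/Epac1 or HEK293/Epac2 cells were pretreated, or not, with 10 μM antagonist for 5 min. They were then stimulated with 10 μM 007-AM, the membrane-permeable Epac-selective agonist. Cell lysates were immunoblotted with PKB antibodies specific for phospho-Ser473 and phospho-Thr308.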

[4] = Inhibition of PKA type2 activation at 25 uM
[5] = biological target: T1, Rap guanine nucleotide exchange factor 4; test: Inhibition of recombinant Epac2-mediated Akt phosphorylation at S473 expressed in 007-AM-stimulated HEK293 cells at 10 uM administered 5 mins prior to 007-AM by Western blot analysis; assay type: cell-based; summary of the method: as §1
Target sequence in this assay (Q8WZA2 whole entry, looked up): as the sequence (Q8WZA2 whole entry) above

[6] = biological target: T1, Rap guanine nucleotide exchange factor 4; test: Inhibition of cAMP-mediated recombinant Epac2 GEF activity at 25 uM by fluorescence analysis in presence of cAMP
Target sequence in this assay (Q8WZA2 whole entry, looked up): as the sequence (Q8WZA2 whole entry) above

[7] = biological target: T1, Rap guanine nucleotide exchange factor 4; test: Inhibition of recombinant Epac2-mediated Akt phosphorylation at T308 expressed in 007-AM-stimulated HEK293 cells at 10 uM administered 5 mins prior to 007-AM by Western blot analysis; assay type: cell-based; summary of the method: as §1
Target sequence in this assay (Q8WZA2 whole entry, looked up): as the sequence (Q8WZA2 whole entry) above

[8] = biological target: T2, Rap guanine nucleotide exchange factor 3 (Homo sapiens); test: Inhibition of recombinant Epac1-mediated Akt phosphorylation at S473 expressed in 007-AM-stimulated HEK293 cells at 10 uM administered 5 mins prior to 007-AM by Western blot analysis; assay type: cell-based; summary of the method: as §1
[9] = biological target: T2, Rap guanine nucleotide exchange factor 3 (Homo sapiens); test: Inhibition of recombinant Epac1-mediated Rap1-GDP exchange activity at 25 uM by fluorescence analysis in presence of cAMP
[10] = biological target: T2, Rap guanine nucleotide exchange factor 3 (Homo sapiens); test: Inhibition of Epac1 at 25 uM in presence of equal molar concentration of cAMP
[11] = biological target: T1, Rap guanine nucleotide exchange factor 4; test: Inhibition of Epac2 at 25 uM in presence of equal molar concentration of cAMP
Target sequence in this assay (Q8WZA2 whole entry, looked up): as the sequence (Q8WZA2 whole entry) above

Structure (SMILES): N#Cc1c(C2CCCCC2)nc(SCC(=O)Nc2ccccc2)[nH]c1=O
IC50 [1]: > 300 µM

Structure (SMILES): N#Cc1c(C2CCCCC2)nc(Nc2ccccc2)[nH]c1=O
IC50 [1]: > 300 µM

Structure (SMILES): N#Cc1c(C2CCCCC2)nc(SCC(=O)O)[nH]c1=O
IC50 [1]: > 300 µM

Structure (SMILES): N#Cc1c(C2CCCCC2)nc(SCc2ccccc2)[nH]c1=O
IC50 [1]: 30.5 µM

Structure (SMILES): O=S(=O)(NCCNC/C=C/c1ccc(Br)cc1)c1cccc2cnccc12
inhibition [2]: Active
inhibition [4]: Active

Structure (SMILES): N#Cc1c(C2CCCCC2)nc(S)[nH]c1=O
IC50 [1]: > 300 µM

Structure (SMILES): Cc1cc(C)c(NC(=O)CSc2nc(C3CCCCC3)c(C#N)c(=O)[nH]2)c(C)c1
IC50 [1]: > 300 µM

Structure (SMILES): Cc1ccc(CSc2nc(C3CCCCC3)c(C#N)c(=O)[nH]2)cc1
IC50 [1]: 38.7 µM

Structure (SMILES): Cc1ccc(CSc2nc(C3CCCCC3)c(C#N)c(=O)[nH]2)c(C)c1
IC50 [1]: 15.7 µM

Structure (SMILES): Cc1ccc(C)c(CSc2nc(C3CCNCC3)c(C#N)c(=O)[nH]2)c1
IC50 [1]: > 300 µM

Structure (SMILES): N#Cc1c(C2CCCCC2)nc(Nc2ccc(Cl)cc2)[nH]c1=O
IC50 [1]: > 300 µM

Structure (SMILES): Cc1ccc(C)c(CSc2nc(C3CCN(C)CC3)c(C#N)c(=O)[nH]2)c1
IC50 [1]: 127 µM

Structure (SMILES): Cc1ccc(NC(=O)CSc2nc(C3CCCCC3)c(C#N)c(=O)[nH]2)cc1
IC50 [1]: > 300 µM

The remaining compounds from weak to strong by IC50 [1], led by results:

IC50 [1]: 12.7 µM
Structure (SMILES): Cc1ccc(C)c(CSc2nc(C(C)C)c(C#N)c(=O)[nH]2)c1

IC50 [1]: 11.6 µM
Structure (SMILES): Cc1cc(C)c(CSc2nc(C3CCCCC3)c(C#N)c(=O)[nH]2)c(C)c1

inhibition [2]: inactive
inhibition [4]: inactive
inhibition [10]: Active
inhibition [11]: Active
IC50 [1]: 8.4 µM
Structure (SMILES): Cc1ccc(C)c(CSc2nc(C3CCCCC3)c(C#N)c(=O)[nH]2)c1

IC50 [1]: 7 µM
Structure (SMILES): Cc1cc(C)cc(CSc2nc(C3CCCCC3)c(C#N)c(=O)[nH]2)c1

inhibition [2]: inactive
inhibition [9]: Active
inhibition [3]: Active
inhibition [4]: inactive
inhibition [5]: Active
IC50 [1]: 5.9 µM
inhibition [6]: Active
inhibition [7]: Active
inhibition [8]: Active
Structure (SMILES): Cc1ccc(C)c(CSc2nc(C3CCCC3)c(C#N)c(=O)[nH]2)c1

inhibition [2]: inactive
inhibition [3]: Active
inhibition [4]: inactive
inhibition [5]: Active
IC50 [1]: 4 µM
inhibition [6]: Active
inhibition [7]: Active
inhibition [8]: Active
Structure (SMILES): Cc1ccc(C)c(CSc2nc(C3CC3)c(C#N)c(=O)[nH]2)c1
